Measured values reported in PMC10842602 (Bioorganic & medicinal chemistry, 2023).

Columns and labels:
WT human SLACK = target: T1, WT human SLACK (Homo sapiens, UniProt Q5JUK3); experiment: Tl+ flux assay in HEK-293 cells stably expressing WT human SLACK; format: cell-based; details: for IC50 / EC50: CRC; for Mode: Tl+ flux, HEK-293 cells expressing WT SLACK
T1 sequence (Q5JUK3 1-1235 isoform Q5JUK3-3): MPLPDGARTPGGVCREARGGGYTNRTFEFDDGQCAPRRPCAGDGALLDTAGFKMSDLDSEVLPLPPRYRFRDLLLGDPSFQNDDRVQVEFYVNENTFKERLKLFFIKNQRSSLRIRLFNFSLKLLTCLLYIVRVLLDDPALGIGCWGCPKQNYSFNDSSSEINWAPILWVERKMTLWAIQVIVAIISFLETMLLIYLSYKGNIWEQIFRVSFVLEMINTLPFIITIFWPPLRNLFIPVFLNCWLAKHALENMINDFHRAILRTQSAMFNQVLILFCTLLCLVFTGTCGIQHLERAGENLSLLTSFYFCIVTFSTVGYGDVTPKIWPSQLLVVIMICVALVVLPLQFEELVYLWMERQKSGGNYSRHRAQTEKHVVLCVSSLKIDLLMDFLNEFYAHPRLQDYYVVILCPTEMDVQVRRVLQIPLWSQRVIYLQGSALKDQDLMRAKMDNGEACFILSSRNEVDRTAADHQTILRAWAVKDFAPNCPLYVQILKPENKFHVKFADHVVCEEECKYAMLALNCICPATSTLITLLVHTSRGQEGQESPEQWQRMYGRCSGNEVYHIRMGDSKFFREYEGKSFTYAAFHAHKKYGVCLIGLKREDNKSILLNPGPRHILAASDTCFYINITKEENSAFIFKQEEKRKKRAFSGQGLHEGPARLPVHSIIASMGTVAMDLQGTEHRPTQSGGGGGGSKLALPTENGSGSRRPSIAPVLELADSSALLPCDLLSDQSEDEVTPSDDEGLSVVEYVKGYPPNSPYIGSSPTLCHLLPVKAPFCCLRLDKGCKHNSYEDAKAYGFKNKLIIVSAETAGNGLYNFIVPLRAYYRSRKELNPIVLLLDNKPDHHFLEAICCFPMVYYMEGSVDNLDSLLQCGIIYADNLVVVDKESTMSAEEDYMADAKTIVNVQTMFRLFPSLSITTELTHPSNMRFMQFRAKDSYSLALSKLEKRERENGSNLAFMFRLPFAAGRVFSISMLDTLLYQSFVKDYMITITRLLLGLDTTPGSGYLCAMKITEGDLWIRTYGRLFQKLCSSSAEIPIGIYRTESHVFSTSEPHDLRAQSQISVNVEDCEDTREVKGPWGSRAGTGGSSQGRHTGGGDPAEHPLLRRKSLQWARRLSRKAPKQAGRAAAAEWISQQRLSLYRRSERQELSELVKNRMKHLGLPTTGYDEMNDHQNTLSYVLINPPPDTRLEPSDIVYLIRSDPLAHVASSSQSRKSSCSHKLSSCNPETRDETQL
Summary of the method: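 Stably transfected HEK-293 cells expressing wild-type human SLACK; thallium flux read-out. IC50 or EC50 taken from concentration-response curves, and each compound classed as inhibitor, activator or not active. Efficacy is the response amplitude at 30 μM test compound, as a percentage of the maximum response to a reference SLACK inhibitor (for inhibitors) or loxapine (for activators).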

Maxi-K (Slo1 α1/β3) = Maxi-K (Slo1 α1/β3) (Homo sapiens, UniProt Q12791); experiment: Tl+ flux assay in HEK-293 cells expressing Maxi-K; format: cell-based; details: CRC
[1] = IC50 for compounds of mode Inh (also cells printed Inactive)

Chain of Maxi-K (Slo1 α1/β3) (Q12791 whole entry, species assumed): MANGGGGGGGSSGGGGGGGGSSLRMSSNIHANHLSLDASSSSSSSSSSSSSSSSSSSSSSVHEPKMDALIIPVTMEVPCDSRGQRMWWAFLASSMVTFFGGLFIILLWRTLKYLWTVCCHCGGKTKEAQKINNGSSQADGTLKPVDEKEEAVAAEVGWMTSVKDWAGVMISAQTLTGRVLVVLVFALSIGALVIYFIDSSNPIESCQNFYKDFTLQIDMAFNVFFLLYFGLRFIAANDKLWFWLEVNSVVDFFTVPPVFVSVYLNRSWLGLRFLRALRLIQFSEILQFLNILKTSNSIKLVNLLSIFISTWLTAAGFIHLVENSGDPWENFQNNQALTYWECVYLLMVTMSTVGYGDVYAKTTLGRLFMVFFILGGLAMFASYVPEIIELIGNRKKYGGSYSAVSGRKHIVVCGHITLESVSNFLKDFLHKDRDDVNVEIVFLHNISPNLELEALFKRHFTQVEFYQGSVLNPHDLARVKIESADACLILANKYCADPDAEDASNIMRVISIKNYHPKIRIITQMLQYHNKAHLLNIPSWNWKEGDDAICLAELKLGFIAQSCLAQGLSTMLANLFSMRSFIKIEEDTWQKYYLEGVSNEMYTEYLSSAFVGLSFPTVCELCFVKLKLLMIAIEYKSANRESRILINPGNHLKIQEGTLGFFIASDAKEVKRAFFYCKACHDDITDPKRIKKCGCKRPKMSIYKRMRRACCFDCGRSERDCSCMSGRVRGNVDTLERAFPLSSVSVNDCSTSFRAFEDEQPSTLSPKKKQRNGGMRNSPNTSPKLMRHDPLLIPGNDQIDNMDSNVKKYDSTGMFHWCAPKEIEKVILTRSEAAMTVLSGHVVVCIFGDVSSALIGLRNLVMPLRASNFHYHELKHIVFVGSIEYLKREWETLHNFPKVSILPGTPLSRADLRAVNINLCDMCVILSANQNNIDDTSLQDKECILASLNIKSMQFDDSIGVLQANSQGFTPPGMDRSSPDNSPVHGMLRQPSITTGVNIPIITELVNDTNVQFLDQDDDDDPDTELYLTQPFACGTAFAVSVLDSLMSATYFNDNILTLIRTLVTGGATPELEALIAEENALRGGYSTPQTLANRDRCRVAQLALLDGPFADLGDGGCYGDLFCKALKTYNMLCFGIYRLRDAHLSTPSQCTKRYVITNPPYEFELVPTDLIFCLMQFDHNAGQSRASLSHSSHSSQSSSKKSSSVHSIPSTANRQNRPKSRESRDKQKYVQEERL
Chain of Maxi-K (Slo1 α1/β3) (Q9NPA1 whole entry partner, species assumed): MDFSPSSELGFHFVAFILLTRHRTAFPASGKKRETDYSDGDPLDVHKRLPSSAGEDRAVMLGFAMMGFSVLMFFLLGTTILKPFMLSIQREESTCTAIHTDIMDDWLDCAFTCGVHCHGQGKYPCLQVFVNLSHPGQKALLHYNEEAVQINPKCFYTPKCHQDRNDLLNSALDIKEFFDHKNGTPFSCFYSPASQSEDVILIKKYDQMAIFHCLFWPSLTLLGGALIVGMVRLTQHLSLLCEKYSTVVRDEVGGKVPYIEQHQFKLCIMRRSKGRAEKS

Structure (SMILES) | IC50 / EC50 (WT human SLACK; [1]) | IC50 / EC50 (WT human SLACK; EC50 for compounds of mode Act) | further results
CCOc1ccccc1S(=O)(=O)N1CC(c2nc(-c3ccc(F)cc3)no2)C1 [Compound 43, 5-(1-((2-Ethoxyphenyl)sulfonyl)azetidin-3-yl)-3-(4-fluorophenyl)-1,2,4-oxadiazole] | 3.2 µM | – | Maxi-K (Slo1 α1/β3) IC50 (Maxi-K (Slo1 α1/β3)): inactive
O=S(=O)(c1ccccc1OCC(F)(F)F)N1CC(c2nc(-c3ccc(F)cc3)no2)C1 [Compound 113, 3-(4-Fluorophenyl)-5-(1-((2-(2,2,2-trifluoroethoxy)phenyl)sulfonyl)azetidin-3-yl)-1,2,4-oxadiazole] | 8.8 µM | – | Maxi-K (Slo1 α1/β3) IC50 (Maxi-K (Slo1 α1/β3)): inactive
CCOc1ccccc1S(=O)(=O)N1CC(c2nc(-c3ccco3)no2)C1 [Compound 63, 5-(1-((2-Ethoxyphenyl)sulfonyl)azetidin-3-yl)-3-(furan-2-yl)-1,2,4-oxadiazole] | >10 µM | – | –
CCOc1ccccc1S(=O)(=O)c1ccc(-c2nc(-c3ccc(F)cc3)no2)cc1 [Compound 77] | Inactive | – | Mode (WT human SLACK): Inactive
CCOc1ccccc1S(=O)(=O)N1CC[C@@H](c2nc(-c3ccc(F)cc3)no2)C1 [Compound 74] | >10 µM | – | –
CCOc1ccccc1S(=O)(=O)N1CC(c2nnc(-c3ccc(F)cc3)[nH]2)C1 [Compound 86] | – | >10 µM | –
CCOc1ccccc1S(=O)(=O)N1CC(c2ncc(-c3ccc(F)cc3)o2)C1 [Compound 97] | – | 10 µM | –
CCOc1ccccc1S(=O)(=O)N1CC(c2noc(-c3ccc(F)cc3)n2)C1 [Compound 101] | >10 µM | – | –
CCOc1ccccc1S(=O)(=O)N1CC(c2cn(-c3ccc(F)cc3)nn2)C1 [Compound 95] | – | >10 µM | –
O=S(=O)(c1ccccc1OCC1CC1)N1CC(c2nc(-c3ccc(F)cc3)no2)C1 [Compound 114, 5-(1-((2-(Cyclopropylmethoxy)phenyl)sulfonyl)azetidin-3-yl)-3-(4-fluorophenyl)-1,2,4-oxadiazole] | 6.0 µM | – | –
COc1cccc(S(=O)(=O)N2CC(c3nc(-c4ccsc4)no3)C2)c1 [Compound 24, 5-(1-((3-Methoxyphenyl)sulfonyl)azetidin-3-yl)-3-(thiophen-3-yl)-1,2,4-oxadiazole] | Inactive | – | Mode (WT human SLACK): Inactive
O=S(=O)(c1cccc2ccoc12)N1CC(c2nc(-c3ccc(F)cc3)no2)C1 [Compound 120, 5-(1-(Benzofuran-7-ylsulfonyl)azetidin-3-yl)-3-(4-fluorophenyl)-1,2,4-oxadiazole] | – | 2.3 µM | –
CCOc1ccccc1OC(=O)N1CC(c2nc(-c3ccsc3)no2)C1 [Compound 36] | – | >10 µM | –
O=S(=O)(c1ccccc1OCC1CCC1)N1CC(c2nc(-c3ccc(F)cc3)no2)C1 [Compound 110, 5-(1-((2-(Cyclobutylmethoxy)phenyl)sulfonyl)azetidin-3-yl)-3-(4-fluorophenyl)-1,2,4-oxadiazole] | 9.3 µM | – | –
CCOc1ccccc1S(=O)(=O)N1CC(c2nc(-c3cccc(F)c3)no2)C1 [Compound 42, 5-(1-((2-Ethoxyphenyl)sulfonyl)azetidin-3-yl)-3-(3-fluorophenyl)-1,2,4-oxadiazole] | Inactive | – | Mode (WT human SLACK): Inactive
O=S(=O)(c1cccc(F)c1)N1CC(c2nc(-c3ccsc3)no2)C1 [Compound 12, 5-(1-((3-Fluorophenyl)sulfonyl)azetidin-3-yl)-3-(thiophen-3-yl)-1,2,4-oxadiazole] | – | >10 µM | –
O=S(=O)(c1ccc(F)cc1)N1CC(c2nc(-c3ccsc3)no2)C1 [Compound 13, 5-(1-((4-Fluorophenyl)sulfonyl)azetidin-3-yl)-3-(thiophen-3-yl)-1,2,4-oxadiazole] | Inactive | – | Mode (WT human SLACK): Inactive
O=S(=O)(c1ccccc1C(F)(F)F)N1CC(c2nc(-c3ccsc3)no2)C1 [Compound 17, 3-(Thiophen-3-yl)-5-(1-((2-(trifluoromethyl)phenyl)sulfonyl)azetidin-3-yl)-1,2,4-oxadiazole] | – | 6.0 µM | –
CCOc1ccccc1S(=O)(=O)N1CC(c2cc(-c3ccc(F)cc3)n[nH]2)C1 [Compound 103] | – | >10 µM | –

Structure (SMILES) | IC50 / EC50 (WT human SLACK; [1]) | IC50 / EC50 (WT human SLACK; EC50 for compounds of mode Act) | further results
CCOc1ccccc1NC(=O)N1CC(c2nc(-c3ccsc3)no2)C1 [Compound 35] | – | >10 µM | –
CCOc1ccccc1S(=O)(=O)N1CC(c2cc(-c3ccc(F)cc3)on2)C1 [Compound 102] | Inactive | – | Mode (WT human SLACK): Inactive
CCOc1ccccc1S(=O)(=O)N1CC(c2nnc(-c3ccc(F)cc3)o2)C1 [Compound 81] | – | >10 µM | –
CCOc1ccccc1S(=O)(=O)N1CC(c2nc(-c3ccccc3)no2)C1 [Compound 40, 5-(1-((2-Ethoxyphenyl)sulfonyl)azetidin-3-yl)-3-phenyl-1,2,4-oxadiazole] | >10 µM | – | –
CCOc1ncccc1S(=O)(=O)N1CC(c2nc(-c3ccc(F)cc3)no2)C1 [Compound 111] | >10 µM | – | –
CCOc1ccccc1S(=O)(=O)N1CC(C)(c2nc(-c3ccc(F)cc3)no2)C1 [Compound 69] | – | 4.0 µM | –
Cc1nc2c(S(=O)(=O)N3CC(c4nc(-c5ccc(F)cc5)no4)C3)cccn2n1 [Compound 130] | – | >10 µM | –
O=S(=O)(c1ccccc1F)N1CC(c2nc(-c3ccsc3)no2)C1 [Compound 11, 5-(1-((2-Fluorophenyl)sulfonyl)azetidin-3-yl)-3-(thiophen-3-yl)-1,2,4-oxadiazole] | – | 4.8 µM | –
CCOc1ccccc1S(=O)(=O)N1CC(c2nc(-c3ccncc3)no2)C1 [Compound 66, 5-(1-((2-Ethoxyphenyl)sulfonyl)azetidin-3-yl)-3-(pyridin-4-yl)-1,2,4-oxadiazole] | Inactive | – | Mode (WT human SLACK): Inactive
O=S(=O)(c1cccn2cnnc12)N1CC(c2nc(-c3ccc(F)cc3)no2)C1 [Compound 132] | – | >10 µM | –
CCOc1ccccc1S(=O)(=O)N1CC(c2nc(-c3ccc(C)cc3)no2)C1 [Compound 52, 5-(1-((2-Ethoxyphenyl)sulfonyl)azetidin-3-yl)-3-(p-tolyl)-1,2,4-oxadiazole] | Inactive | – | Mode (WT human SLACK): Inactive
CCOc1ccccc1S(=O)(=O)N1CC(c2nc(-c3ccc(Cl)cc3)no2)C1 [Compound 46, 3-(4-Chlorophenyl)-5-(1-((2-ethoxyphenyl)sulfonyl)azetidin-3-yl)-1,2,4-oxadiazole] | 11 µM | – | –
CCOc1ccccc1S(=O)(=O)N1CC(c2nc(-c3ccccn3)no2)C1 [Compound 64, 5-(1-((2-Ethoxyphenyl)sulfonyl)azetidin-3-yl)-3-(pyridin-2-yl)-1,2,4-oxadiazole] | Inactive | – | Mode (WT human SLACK): Inactive
CCOc1ccccc1S(=O)(=O)N1CC(c2nc(-c3ccc(F)cc3)cn2C)C1 [Compound 100] | >10 µM | – | –
CCOc1ccccc1CN1CC(c2nc(-c3ccsc3)no2)C1 [Compound 31] | – | >10 µM | –
CCOc1ccccc1S(=O)(=O)[C@H]1C[C@@H](c2nc(-c3ccc(F)cc3)no2)C1 [Compound 73a] | Inactive | – | Mode (WT human SLACK): Inactive
O=S(=O)(c1cccc(Cl)c1)N1CC(c2nc(-c3ccsc3)no2)C1 [Compound 15, 5-(1-((3-Chlorophenyl)sulfonyl)azetidin-3-yl)-3-(thiophen-3-yl)-1,2,4-oxadiazole] | Inactive | – | Mode (WT human SLACK): Inactive
O=S(=O)(c1ccccc1N1CCCC1)N1CC(c2nc(-c3ccc(F)cc3)no2)C1 [Compound 117, 3-(4-Fluorophenyl)-5-(1-((2-(pyrrolidin-1-yl)phenyl)sulfonyl)azetidin-3-yl)-1,2,4-oxadiazole] | 8.9 µM | – | –
CCOc1ccccc1S(=O)(=O)N1CC(c2nc(-c3ccccc3F)no2)C1 [Compound 41, 5-(1-((2-Ethoxyphenyl)sulfonyl)azetidin-3-yl)-3-(2-fluorophenyl)-1,2,4-oxadiazole] | 7.9 µM | – | –
